Assay results collected from several papers.
Compare with care: the assays were run in different laboratories.
Target: Proto-oncogene tyrosine-protein kinase Src (SRC, Homo sapiens, UniProt P12931)

| SMILES | assay | conditions | quantity | result |
| --- | --- | --- | --- | --- |
| COc1ccc2oc(-c3ccc4nc(N)oc4c3)c/c(=N\c3ccccc3NC(=O)CCN)c2c1 | binding | 1 µM | remaining binding | 72% |
| Cc1cc(O)c(-c2ccc([C@@H](C)CN(C)C)cc2)c2c1[nH]c(=O)c1sccc12 | enzyme activity, inhibitor | 0.1 µM | inhibition | -1.37% |
| C#Cc1cc(-c2cc(Nc3nc(N[C@@H](C)c4ccc(F)cn4)ncc3Cl)n[nH]2)ccc1C=O | enzyme activity, inhibitor | 0.2 µM | inhibition | 37.7% |
| Cc1ccc(NC(=O)c2ccnc(C(F)(F)F)c2)cc1-c1cc(OCCO)nc(N2CCOCC2)c1 | binding, competition with immobilised ligand | 1 µM | remaining binding | 100% |
| CO[C@@H]1[C@H](N(C)C(=O)c2ccccc2)C[C@H]2O[C@]1(C)n1c3ccccc3c3c4c(c5c6ccccc6n2c5c31)C(=O)NC4 | enzyme activity, inhibitor | 1 µM | inhibition | 31% |
| C[C@H]1CC[C@H](n2c3cnccc3c3cnc(Nc4ccc5c(n4)CCN(C(=O)CO)C5)nc32)CC1 | cell-free assay, competition with immobilised ligand | 1 µM | remaining binding | 65% |
| N#Cc1ccc(NC(=O)Nc2ccccc2)cc1 | cell-free assay, competition with immobilised ligand | 25 µM | remaining binding | 100% |
| C=CC(=O)N1CCC([C@@H]2CCNc3c(C(N)=O)c(-c4ccc(Oc5ccccc5)cc4)nn32)CC1 | enzyme activity, inhibitor | 1 µM | inhibition | 42% |
| Cc1cc2c(C(N)=O)c(N)n(-c3c(C)ccc(O)c3C)c2nc1C | enzyme activity, inhibitor, TR-FRET | 3.333 µM | inhibition | 100% |
| CCCCC(=O)Nc1ccc(-c2ccc3ncn(CCC)c(=O)c3c2)cn1 | binding, competition with immobilised ligand | 0.5 µM | remaining binding | 97% |
